Reference: ChEMBL document CHEMBL4825688, “Synthesis, biological evaluation and molecular modeling of benzofuran piperidine derivatives as Aβ antiaggregant” (Eur J Med Chem, 2021)
Active and inactive are the calls of the source. The rule behind the calls is not given here.

How the values were obtained:
[1] = target: T1, Amyloid-beta precursor protein (Homo sapiens, UniProt P05067); experiment: Inhibition of human amyloid beta (25 to 35) self-induced aggregation at 100 uM after 48 hrs by thioflavin-T fluorescence relative to control
Outline: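 Aβ25-35 (10 μM, DMSO stock diluted) incubated with test compound (100 μM) in 0.05 M potassium phosphate buffer (pH 7.4) containing 0.01 M NaCl, 37 °C, 48 h; then ThT (200 μM) in 50 mM glycine-NaOH (pH 8.0) added and fluorescence read. Mean ± SD of three experiments.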

Acetylcholinesterase = Acetylcholinesterase (Homo sapiens, UniProt P22303); experiment: Inhibition of recombinant human AChE using acetylthiocholine iodide as substrate measured after 7 mins by Ellman's method
Cholinesterase = Cholinesterase (Homo sapiens, UniProt P06276); experiment: Inhibition of recombinant human BuChe using S-butyrylthiocholine iodide as substrate measured after 7 mins by Ellman's method
Homo sapiens = species: Homo sapiens; experiment: Selectivity index, ratio of IC50 for human BuChE to IC50 for human AChE
[2] = Cytotoxicity against human SH-SY5Y cells assessed as cell viability at 10 uM measured after 48 hrs by MTT assay relative to control
SH-SY5Y [3] = experiment: Neuroprotective activity against amyloid beta (25 to 35)-induced cell damage in human SH-SY5Y cells assessed as neuronal viability at 10 uM measured after 24 hrs in presence of amyloid beta (25 to 35) by MTT assay (reference value: 68.66 +/- 0.11 %); format: functional
SH-SY5Y [4] = experiment: Neuroprotective activity against amyloid beta (25 to 35)-induced cell damage in human SH-SY5Y cells assessed as LDH release at 10 uM measured after 24 hrs in presence of amyloid beta (25 to 35) by LDH assay (reference value: 364.06 +/- 2.15 %); format: functional
SH-SY5Y [5] = experiment: Neuroprotective activity against amyloid beta (25 to 35)-induced cell damage assessed as cell viability in human SH-SY5Y cells by measuring ATP at 10 uM measured after 24 hrs in presence of amyloid beta (25 to 35) by CellTiter-Glo luminescent cell viability assay (reference value: 90.95 +/- 0.82 %); format: functional
[6] = Antioxidant activity assessed as DPPH radical scavenging activity at 50 uM incubated for 1 hrs under light restrictive condition by UV-microplate reader assay relative to control; format: functional
Outline: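 DPPH stock 56 mM and compound stock 500 mM in anhydrous methanol; compound at 50 µM final with DPPH in methanol. Absorbance read at 517 nm after 30 s shaking, then again after 1 h at room temperature in the dark. Scavenging % = (A control − A sample)/A control ×100.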

SH-SY5Y [7] = experiment: Neuroprotective activity against amyloid beta (25 to 35)-induced oxidative stress in human SH-SY5Y cells assessed as decrease in intracellular ROS production at 10 uM incubated with amyloid beta (25 to 35) for 24 hrs by DCFH-DA staining-based flow cytometric analysis; format: functional, cell-based
Outline: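 SH-SY5Y (1×10⁶ cells/well) grown 24 h, then exposed to unaggregated Aβ25-35 (10 µM) ± compounds (10 µM) for 24 h at 37 °C. After three PBS washes, cells were loaded with DCFH-DA (10 µM) for 30 min, rinsed, pelleted at 1500 rpm for 5 min, resuspended in PBS and analyzed by flow cytometry (10,000 events). Mean ± SD of three experiments.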

[8] = target: T1, Amyloid-beta precursor protein; experiment: Inhibition of amyloid beta(25 to 35) (unknown origin) binding to human SH-SY5Y cell plasma membrane at 10 uM measured after 20 mins by UV-vis microplate reader assay; format: cell membranes
Outline: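 SH-SY5Y cells seeded 24 h, then fresh medium with Aβ25-35 (10 µM) ± compounds (10 µM) for 30, 60 and 120 min. After two PBS washes, bound peptide was stained with Congo red in PBS for 20 min and read at 540 nm. Values are % of untreated cells (100%).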

SH-SY5Y [9] = experiment: Neuroprotective activity against amyloid beta (25 to 35)-induced cell damage in human SH-SY5Y cells assessed as viable at 10 uM by annexin-V and propidium iodide staining based flow cytometry analysis assay (reference value: 88.2 %); format: functional
Outline: (§1)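 SH-SY5Y cells exposed to Aβ25-35 (10 µM) ± compounds (10 µM), then trypsinized, washed with PBS and pelleted at 1000 rpm for 3 min. Cells were stained with FITC-Annexin V and PI in binding buffer for 15 min at room temperature and analyzed by flow cytometry (10,000 events). Mean ± SD of three experiments.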

SH-SY5Y [10] = experiment: Neuroprotective activity against amyloid beta (25 to 35)-induced cell damage in human SH-SY5Y cells assessed as early apoptotic cell at 10 uM by annexin-V and propidium iodide staining based flow cytometry analysis assay (reference value: 10.9 %); format: functional; outline: as §1
SH-SY5Y [11] = experiment: Neuroprotective activity against amyloid beta (25 to 35)-induced cell damage in human SH-SY5Y cells assessed as late apoptotic cell at 10 uM by annexin-V and propidium iodide staining based flow cytometry analysis assay (reference value: 0.890 %); format: functional; outline: as §1
SH-SY5Y [12] = experiment: Neuroprotective activity against amyloid beta (25 to 35)-induced cell damage in human SH-SY5Y cells assessed as necrotic cell at 10 uM by annexin-V and propidium iodide staining based flow cytometry analysis assay (reference value: 0 %); format: functional; outline: as §1
SH-SY5Y [13] = experiment: Neuroprotective activity against amyloid beta (25 to 35)-induced cell damage in human SH-SY5Y cells assessed as increase in neuronal viability measured after 24 hrs in presence of amyloid beta (25 to 35) by MTT assay; format: functional, cell-based; conditions: dose 1-10 µM

T1 sequence (P05067 whole entry): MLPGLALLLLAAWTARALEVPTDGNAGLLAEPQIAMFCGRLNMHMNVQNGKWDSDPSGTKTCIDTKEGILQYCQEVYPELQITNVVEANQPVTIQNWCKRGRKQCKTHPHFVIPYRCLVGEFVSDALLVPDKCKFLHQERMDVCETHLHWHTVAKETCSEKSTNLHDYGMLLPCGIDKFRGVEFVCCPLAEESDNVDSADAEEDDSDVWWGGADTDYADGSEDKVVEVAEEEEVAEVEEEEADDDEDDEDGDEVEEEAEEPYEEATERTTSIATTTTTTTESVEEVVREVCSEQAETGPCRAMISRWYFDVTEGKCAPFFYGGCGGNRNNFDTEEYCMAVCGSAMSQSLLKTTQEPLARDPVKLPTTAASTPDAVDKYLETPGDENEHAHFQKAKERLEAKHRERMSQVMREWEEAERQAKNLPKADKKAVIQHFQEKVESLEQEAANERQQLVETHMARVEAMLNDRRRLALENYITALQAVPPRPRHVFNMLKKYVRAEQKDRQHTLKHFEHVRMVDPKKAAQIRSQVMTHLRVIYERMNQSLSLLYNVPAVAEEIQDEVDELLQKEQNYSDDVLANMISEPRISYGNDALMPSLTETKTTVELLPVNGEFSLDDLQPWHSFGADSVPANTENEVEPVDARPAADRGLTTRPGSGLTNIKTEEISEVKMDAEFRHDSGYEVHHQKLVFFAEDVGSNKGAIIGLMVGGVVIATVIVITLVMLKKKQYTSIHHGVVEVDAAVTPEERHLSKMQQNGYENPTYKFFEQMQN
Sequence of Acetylcholinesterase (P22303 whole entry): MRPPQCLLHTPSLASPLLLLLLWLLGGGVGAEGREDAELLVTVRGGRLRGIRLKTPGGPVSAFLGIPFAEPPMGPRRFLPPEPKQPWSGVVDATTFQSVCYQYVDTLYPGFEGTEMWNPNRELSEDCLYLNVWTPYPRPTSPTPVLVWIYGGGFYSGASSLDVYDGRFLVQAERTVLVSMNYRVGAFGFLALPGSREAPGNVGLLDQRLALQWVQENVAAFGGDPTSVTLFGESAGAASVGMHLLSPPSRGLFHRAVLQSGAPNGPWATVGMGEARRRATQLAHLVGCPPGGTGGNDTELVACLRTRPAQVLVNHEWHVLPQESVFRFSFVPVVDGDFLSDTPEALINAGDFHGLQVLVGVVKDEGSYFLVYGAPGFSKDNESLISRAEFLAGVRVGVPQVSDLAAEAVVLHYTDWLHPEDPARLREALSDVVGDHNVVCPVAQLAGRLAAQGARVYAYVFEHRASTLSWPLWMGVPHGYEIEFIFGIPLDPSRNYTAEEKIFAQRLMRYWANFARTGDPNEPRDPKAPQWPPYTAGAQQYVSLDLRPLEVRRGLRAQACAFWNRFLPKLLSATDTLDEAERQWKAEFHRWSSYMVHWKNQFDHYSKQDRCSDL
Sequence of Cholinesterase (P06276 whole entry): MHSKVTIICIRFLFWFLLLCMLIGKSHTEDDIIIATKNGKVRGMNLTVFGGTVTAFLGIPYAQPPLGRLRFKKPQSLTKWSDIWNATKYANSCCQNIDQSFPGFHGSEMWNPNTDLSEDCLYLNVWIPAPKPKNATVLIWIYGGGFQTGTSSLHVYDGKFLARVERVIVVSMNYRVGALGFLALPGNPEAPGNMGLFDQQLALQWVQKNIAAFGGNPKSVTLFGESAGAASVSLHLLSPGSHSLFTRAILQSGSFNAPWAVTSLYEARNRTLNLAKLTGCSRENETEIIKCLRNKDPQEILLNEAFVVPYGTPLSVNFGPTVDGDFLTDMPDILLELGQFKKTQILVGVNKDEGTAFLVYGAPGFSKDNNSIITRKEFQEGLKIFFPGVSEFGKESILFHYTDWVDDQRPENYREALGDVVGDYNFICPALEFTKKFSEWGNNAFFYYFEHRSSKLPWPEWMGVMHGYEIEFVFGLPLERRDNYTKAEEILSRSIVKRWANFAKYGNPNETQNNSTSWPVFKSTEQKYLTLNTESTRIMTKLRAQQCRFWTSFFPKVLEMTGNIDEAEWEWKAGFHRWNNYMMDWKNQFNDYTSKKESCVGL

COc1ccc(OC)c(CN2CCC(c3cc4ccccc4o3)CC2)c1
inhibition [1]: 51.8%
IC50 (Acetylcholinesterase): 23.9 µM
IC50 (Cholinesterase): 35.5 µM
Selectivity Index (Homo sapiens): 0.04
viability at 48 h, 10 µM ([2]; SH-SY5Y cells): 102%
Activity (SH-SY5Y [3]): 79.09%
Activity (SH-SY5Y [4]): 324.83%
Activity (SH-SY5Y [5]): 102.53%
Activity [6]: 11.9%

COc1ccc(OC)c(CN2CCC(c3oc4ccccc4c3C(=O)c3ccc(OC)c(OC)c3)CC2)c1
inhibition [1]: 37.4%
IC50 (Acetylcholinesterase): 55.4 µM
IC50 (Cholinesterase): 66.3 µM
Selectivity Index (Homo sapiens): 1.19

Oc1ccc(CN2CCC(c3cc4ccccc4o3)CC2)cc1
inhibition [1]: 48.3%
IC50 (Acetylcholinesterase): 34.9 µM
IC50 (Cholinesterase): 64.6 µM
Selectivity Index (Homo sapiens): 1.8
viability at 48 h, 10 µM ([2]; SH-SY5Y cells): 96.4%
Activity [6]: 12.2%

COc1ccc(C(=O)c2c(C3CCN(Cc4ccccc4)CC3)oc3ccccc23)cc1
inhibition [1]: 47.4%
IC50 (Acetylcholinesterase): 48.3 µM
IC50 (Cholinesterase): 52.1 µM
Selectivity Index (Homo sapiens): 1.07
viability at 48 h, 10 µM ([2]; SH-SY5Y cells): 107%
Activity (SH-SY5Y [3]): 75.17%
Activity (SH-SY5Y [4]): 285%
Activity (SH-SY5Y [5]): 100.79%
Activity [6]: 17.6%

COc1ccc(CN2CCC(c3oc4ccccc4c3C(=O)c3ccc(OC)cc3)CC2)cc1
inhibition [1]: 45%
IC50 (Acetylcholinesterase): 59.7 µM
IC50 (Cholinesterase): 59.7 µM
Selectivity Index (Homo sapiens): 0.99

COc1cc(/C=C/C(=O)O)ccc1O
Activity [6]: 50%

COc1cc2c(cc1OC)C(=O)C(CC1CCN(Cc3ccccc3)CC1)C2 (stereo unspecified) [DONEPEZIL]
viability at 48 h, 10 µM ([2]; sh-sy5y): 101%
Activity (SH-SY5Y [3]): 60.82%

COc1ccc(OC)c(CN2CCC(c3oc4ccccc4c3C(=O)c3ccccc3)CC2)c1
inhibition [1]: 39.4%
IC50 (Acetylcholinesterase): 58.2 µM
IC50 (Cholinesterase): 33.5 µM
Selectivity Index (Homo sapiens): 0.45

O=C(c1ccccc1)c1c(C2CCN(Cc3ccccc3)CC2)oc2ccccc12
inhibition [1]: 61.9%
IC50 (Acetylcholinesterase): 41.3 µM
IC50 (Cholinesterase): > 100 µM
viability at 48 h, 10 µM ([2]; SH-SY5Y cells): 107%
Activity (SH-SY5Y [3]): 76.06%
Activity (SH-SY5Y [4]): 316.05%
Activity (SH-SY5Y [5]): 95.49%
Activity [6]: 21.6%
Activity (SH-SY5Y [7]): Active
inhibition (INH) [8]: Active
Activity (SH-SY5Y [9]): 98.1%
Activity (SH-SY5Y [10]): 0.77%
Activity (SH-SY5Y [11]): 0.65%
Activity (SH-SY5Y [12]): 0.52%

COc1cc(/C=C/C(=O)CC(=O)/C=C/c2ccc(O)c(OC)c2)ccc1O [CURCUMIN]
viability at 48 h, 10 µM ([2]; SH-SY5Y cells): 60%
Activity (SH-SY5Y [3]): 45.95%

COc1ccc(CN2CCC(c3cc4ccccc4o3)CC2)cc1
inhibition [1]: 8.04%
IC50 (Acetylcholinesterase): 92.8 µM
IC50 (Cholinesterase): > 100 µM

COc1ccc(CN2CCC(c3oc4ccccc4c3C(=O)c3ccccc3)CC2)cc1OC
inhibition [1]: 42.9%
IC50 (Acetylcholinesterase): 45.3 µM
IC50 (Cholinesterase): > 100 µM

Fc1ccc(CN2CCC(c3cc4ccccc4o3)CC2)cc1
inhibition [1]: 57.7%
IC50 (Acetylcholinesterase): 21.3 µM
IC50 (Cholinesterase): 55.8 µM
Selectivity Index (Homo sapiens): 2.6
viability at 48 h, 10 µM ([2]; SH-SY5Y cells): 101%
Activity (SH-SY5Y [3]): 80.8%
Activity (SH-SY5Y [13]): Dose-Dependent Effect
Activity (SH-SY5Y [4]): 287.37%
Activity (SH-SY5Y [5]): 104.56%
Activity [6]: 10.8%
Activity (SH-SY5Y [7]): Active
inhibition (INH) [8]: Active
Activity (SH-SY5Y [9]): 98.2%
Activity (SH-SY5Y [10]): 1.2%
Activity (SH-SY5Y [11]): 0.05%
Activity (SH-SY5Y [12]): 1.58%

CCc1ccc(CN2CCC(c3cc4ccccc4o3)CC2)cc1
inhibition [1]: 19.9%
IC50 (Acetylcholinesterase): 64.2 µM
IC50 (Cholinesterase): > 100 µM

Cc1c(C)c2c(c(C)c1O)CCC(C)(C(=O)O)O2 (stereo unspecified)
Activity [6]: 55.5%

c1ccc(CN2CCC(c3cc4ccccc4o3)CC2)cc1
inhibition [1]: 55.4%
IC50 (Acetylcholinesterase): 5.07 µM
IC50 (Cholinesterase): 54.3 µM
Selectivity Index (Homo sapiens): 10.8
viability at 48 h, 10 µM ([2]; SH-SY5Y cells): 105%
Activity (SH-SY5Y [3]): 88.91%
Activity (SH-SY5Y [13]): Dose-Dependent Effect
Activity (SH-SY5Y [4]): 294.64%
Activity (SH-SY5Y [5]): 101.59%
Activity [6]: 18.2%
Activity (SH-SY5Y [7]): Active
inhibition (INH) [8]: Active
Activity (SH-SY5Y [9]): 97.5%
Activity (SH-SY5Y [10]): 1.08%
Activity (SH-SY5Y [11]): 0.55%
Activity (SH-SY5Y [12]): 0.03%

COc1ccc(CN2CCC(c3cc4ccccc4o3)CC2)cc1OC
inhibition [1]: 14.7%
IC50 (Acetylcholinesterase): 52.8 µM
IC50 (Cholinesterase): 64.6 µM
Selectivity Index (Homo sapiens): 1.2

Clc1ccc(CN2CCC(c3cc4ccccc4o3)CC2)cc1
inhibition [1]: 24.4%
IC50 (Acetylcholinesterase): 98.5 µM
IC50 (Cholinesterase): > 100 µM

COc1ccc(CN2CCC(c3oc4ccccc4c3C(=O)c3ccccc3)CC2)cc1
inhibition [1]: 42.2%
IC50 (Acetylcholinesterase): 97.1 µM
IC50 (Cholinesterase): 62.6 µM
Selectivity Index (Homo sapiens): 0.6

Oc1ccc(/C=C/c2cc(O)cc(O)c2)cc1
Activity [6]: 45.7%

COc1ccc(CN2CCC(c3oc4ccccc4c3C(=O)c3ccc(OC)c(OC)c3)CC2)cc1OC
inhibition [1]: 54.4%
IC50 (Acetylcholinesterase): 68 µM
IC50 (Cholinesterase): 62.2 µM
Selectivity Index (Homo sapiens): 0.9

COc1ccc(C(=O)c2c(C3CCN(Cc4cc(OC)ccc4OC)CC3)oc3ccccc23)cc1
inhibition [1]: 46%
IC50 (Acetylcholinesterase): 61 µM
IC50 (Cholinesterase): 61.7 µM
Selectivity Index (Homo sapiens): 1.01

c1ccc2oc(C3CCNCC3)cc2c1
inhibition [1]: 45.5%
IC50 (Acetylcholinesterase): 61.2 µM
IC50 (Cholinesterase): 64.4 µM
Selectivity Index (Homo sapiens): 1
